The source made the active and inactive calls. The calls are words filed in the database; no cut-off is given here.
What was measured:
[1] = system: MDA-MB-231; assay: Antiproliferative activity against human MDA-MB-231 cells incubated for 72 hrs by MTT assay; assay type: functional, cell-based; settings: MDA-MB-231, 72 h
In short: (§1)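 Cells seeded at 5 × 10^3/well and allowed to attach overnight, then washed with PBS. Compound diluted from 10 mM DMSO stock into medium (100 ng/mL HGF added for c-Met-expressing cells), in triplicate, 72 h at 37 °C. MTT added for 4 h, formazan dissolved in DMSO, absorbance read at 570 nm. Cell numbers taken from a standard curve; IC50 calculated.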

[2] = target: T1, mTORC2 (Homo sapiens) (UniProt P42345+Q6R327+Q9BVC4+Q9BPZ7); assay: Inhibition of mTORC2 in human MDA-MB-231 cells assessed as reduction in Akt phosphorylation at Ser473 residue at 0.25 to 0.5 uM by Western blot analysis; assay type: cell-based; settings: dose 0.25-0.5 µM
In short: (§2)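 Cells seeded at 5 × 10^5 per 100 mm dish and allowed to attach overnight. Treated with compound or DMSO for 72 h (HGF 100 ng/mL added for MDA-MB-231). Lysed in RIPA buffer with protease inhibitors. 30 μg protein run on SDS-PAGE, transferred to PVDF, blocked in 5% BSA/TBST. Primary antibodies overnight at 4 °C, HRP secondary antibodies, chemiluminescent detection.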

[3] = target: Serine/threonine-protein kinase mTOR (Homo sapiens) (UniProt P42345); assay: Inhibition of mTOR in human […] cells assessed as reduction in phosphorylated 4E-BP1 level at 0.25 to 0.5 uM by Western blot analysis; assay type: cell-based; settings: MCF7, dose 0.25-0.5 µM; in short: as §2
[4] = system: MCF7; assay: Antitumor activity against human MCF7 cells xenografted in athymic nude mouse assessed as inhibition of tumor growth at 10 mg/kg, ip administered for 3 weeks; parameters: scale not given: the % may be the effect or the level left
[5] = target: Serine/threonine-protein kinase mTOR (Homo sapiens) (UniProt P42345); assay: In vivo inhibition of mTOR in human MDA-MB-231/GFP cells xenografted in athymic nude mouse assessed as downregulation of phosphorylated 4E-BP1 level at 10 mg/kg, ip
[6] = system: MDA-MB-468; assay: Induction of autophagy in human MDA-MB-468 cells assessed as autophagic vacuoles by microscopic analysis; assay type: functional, cell-based
In short: (§3)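 Cells of each line treated with compound and examined by light microscopy for autophagic vacuoles, compared with control cells.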

[7] = target: Serine/threonine-protein kinase mTOR (Homo sapiens) (UniProt P42345); assay: In vivo inhibition of mTOR in human MCF7 cells xenografted in athymic nude mouse assessed as downregulation of phosphorylated 4E-BP1 level at 10 mg/kg, ip
[8] = system: MCF7; assay: Antiproliferative activity against human MCF7 cells incubated for 72 hrs by MTT assay; assay type: functional, cell-based; settings: MCF7, 72 h; in short: as §1
[9] = system: BT-474; assay: Antiproliferative activity against human BT-474 cells incubated for 72 hrs by MTT assay; assay type: functional, cell-based; settings: BT-474, 72 h; in short: as §1
[10] = system: T47D; assay: Antiproliferative activity against human T47D cells incubated for 72 hrs by MTT assay; assay type: functional, cell-based; in short: as §1
[11] = target: Serine/threonine-protein kinase mTOR (Homo sapiens) (UniProt P42345); assay: In vivo inhibition of mTOR in human MDA-MB-231/GFP cells xenografted in athymic nude mouse assessed as downregulation of phosphorylated S6K level at 10 mg/kg, ip
[12] = Toxicity in athymic nude mouse xenografted with human MDA-MB-231/GFP cells assessed as reduction in body weight at 10 mg/kg, ip measured after 34 days post inoculation; settings: in vivo, 816 h
[13] = system: MCF7; assay: Antitumor activity against human MCF7 cells xenografted in athymic nude mouse assessed as reduction in mean tumor volume at 10 mg/kg, ip measured after 75 days post inoculation (reference value: 1093 +/- 185 mm3); settings: time 75 day
[14] = system: MCF7; assay: Induction of autophagy in human MCF7 cells assessed as increase in LC3 level at 0.4 to 0.8 uM by Western blotting analysis; assay type: functional, cell-based; settings: dose 0.4-0.8 µM; in short: as §2
[15] = Toxicity in athymic nude mouse xenografted with human MCF7 cells assessed as reduction in body weight at 10 mg/kg, ip measured after 75 days post inoculation; settings: in vivo, 1800 h
[16] = system: MCF7; assay: Inhibition of colony formation in human MCF7 cells at 0.6 uM incubated for 8 days by inverted phase contrast microscopic analysis; assay type: functional; settings: MCF7, 192 h, time 8 day
In short: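 Soft agar assay: 5 × 10^3 MCF-7 cells per well in a cell/agar matrix layered over a base agar layer. Overlaid with 10% serum medium containing 0.2 or 0.6 μM compound, or DMSO. Colonies photographed under inverted phase-contrast microscopy after 8 days. Matrix then solubilized, MTT added (4 h, 37 °C), detergent added, A570 read. Growth normalized to DMSO.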

[17] = system: MCF-10A; assay: Cytotoxicity against human MCF-10A cells at 6 times of IC50 incubated for 24 hrs by MTT assay; assay type: toxicity, cell-based
In short: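 MCF-10A cells seeded at 3 × 10^4/well and allowed to attach overnight. Treated with compound in serum-free medium, in triplicate, for 24 h; vehicle wells got the maximum DMSO amount. Doxorubicin (10 μM) was the positive control. MTT for 4 h, formazan dissolved in DMSO, A570 blank-subtracted. Cell numbers from a standard curve; viability expressed versus DMSO wells.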

[18] = system: MDA-MB-231; assay: Antitumor activity against human MDA-MB-231/GFP cells xenografted in athymic nude mouse assessed as reduction in mean tumor volume at 10 mg/kg, ip measured after 34 days post inoculation (reference value: 1835 +/- 251 mm3); settings: time 34 day
[19] = target: Serine/threonine-protein kinase mTOR (Homo sapiens) (UniProt P42345); assay: In vivo inhibition of mTOR in human MCF7 cells xenografted in athymic nude mouse assessed as downregulation of phosphorylated S6K level at 10 mg/kg, ip
[20] = target: T1, mTORC2 (Homo sapiens); assay: Inhibition of mTORC2 in human MCF7 cells assessed as reduction in Akt phosphorylation at Ser473 residue at 0.25 to 0.5 uM by Western blot analysis; assay type: cell-based; settings: dose 0.25-0.5 µM; in short: as §2
[21] = target: Serine/threonine-protein kinase mTOR (Homo sapiens) (UniProt P42345); assay: Inhibition of mTOR in human […] cells assessed as reduction in p-S6K level at 0.25 to 0.5 uM by Western blot analysis; assay type: cell-based; settings: MCF7, dose 0.25-0.5 µM; in short: as §2
[22] = system: MCF7; assay: Induction of autophagy in human MCF7 cells assessed as increase in beclin-1 level at 0.4 to 0.8 uM by Western blotting analysis; assay type: functional, cell-based; settings: dose 0.4-0.8 µM; in short: as §2
[23] = system: MDA-MB-468; assay: Antiproliferative activity against human MDA-MB-468 cells incubated for 72 hrs by MTT assay; assay type: functional, cell-based; settings: MDA-MB-468, 72 h; in short: as §1
[24] = system: MCF7; assay: Induction of autophagy in human MCF7 cells assessed as autophagic vacuoles by microscopic analysis; assay type: functional, cell-based; in short: as §3

- IC50 [1]: 320 nM
- inhibition [2]: Active
- inhibition [3]: Active
- inhibition [5]: Active
- inhibition [7]: Active
- IC50 [8]: 280 nM
- IC50 [9]: 390 nM
- IC50 [10]: 330 nM
- inhibition [11]: Active
- inhibition [19]: Active
- inhibition [20]: Active
- inhibition [21]: Active
- IC50 [23]: 350 nM
SMILES: CC(=O)C1=C(O)C=C2Oc3c(C(=O)/C=C/c4ccc(OC(F)(F)F)cc4)c(O)c(C)c(O)c3[C@]2(C)C1=O
- Activity [4]: 64.8%
- Activity [6]: Active
- Activity [12]: Non-Toxic
- Activity [13]: 385 mm3
- Activity [14]: Active
- Activity [15]: Non-Toxic
- inhibition at 0.6 µM [16]: 75.3%
- Activity [17]: Non-Toxic
- Activity [18]: 692 mm3
- Activity [22]: Active
- Activity [24]: Active

Source: ChEMBL document CHEMBL5252537, “Usnic Acid Benzylidene Analogues as Potent Mechanistic Target of Rapamycin Inhibitors for the Control of Breast Malignancies” (J Nat Prod, 2017)
